This is an account of results in ChEMBL document CHEMBL1148608, “Correlation of antifungal activity with fungal phospholipase inhibition using a series of bisquaternary ammonium salts” (J Med Chem, 2006).

The target of one assay is T1, Phospholipase B (Cryptococcus neoformans, UniProt Q9P8P2).
T1 sequence (Q9P8P2 whole entry): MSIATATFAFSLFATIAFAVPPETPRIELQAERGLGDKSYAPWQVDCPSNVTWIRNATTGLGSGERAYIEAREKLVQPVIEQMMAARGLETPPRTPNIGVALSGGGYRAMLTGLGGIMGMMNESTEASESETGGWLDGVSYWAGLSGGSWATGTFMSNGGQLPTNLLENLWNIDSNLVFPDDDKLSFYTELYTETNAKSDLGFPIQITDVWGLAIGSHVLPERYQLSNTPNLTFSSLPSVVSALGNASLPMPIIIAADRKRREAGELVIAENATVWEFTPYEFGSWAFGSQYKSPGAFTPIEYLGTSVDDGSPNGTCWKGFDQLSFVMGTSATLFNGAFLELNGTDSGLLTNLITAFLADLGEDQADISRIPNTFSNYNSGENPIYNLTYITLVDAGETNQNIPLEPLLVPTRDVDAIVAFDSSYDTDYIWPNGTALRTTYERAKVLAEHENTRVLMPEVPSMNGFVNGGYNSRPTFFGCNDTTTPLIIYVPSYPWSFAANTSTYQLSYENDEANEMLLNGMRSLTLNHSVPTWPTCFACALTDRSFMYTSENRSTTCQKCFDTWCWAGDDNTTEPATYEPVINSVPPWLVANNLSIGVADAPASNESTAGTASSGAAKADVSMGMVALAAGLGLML
Kind of assay: Inhibition of Cryptococcus neoformans H99 PLB1activity. A digest of the protocol:
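Secreted enzyme from C. neoformans var. grubii H99 grown 72 h on SDA at 30 °C; cells washed and held 24 h at 37 °C in imidazole buffer pH 5.5, and the cell-free supernatant was used. Radiometric assay at 37 °C, pH 4.0 imidazole acetate, with 1 µg protein, 800 µM DPPC plus [14C]DPPC, for 22 min. Lipids were separated by TLC. Compounds at 0.25–250 µM in triplicate, with inhibition relative to the inhibitor-free control.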

Assay [1] has as its system RBCs. Kind of assay: Hemolytic activity as a measure of cytotoxicity against human red blood cells at 3.5 uM. It counts as functional, Erythrocyte.
For assay [2], the system named is RBCs. Kind of assay: Hemolytic activity as a measure of cytotoxicity against human red blood cells at 35 uM. It counts as functional, Erythrocyte.
Another assay relates to Candida albicans. As to the kind of experiment: Antifungal activity against Candida albicans ATCC 10231. It counts as functional.
A further assay relates to Cryptococcus neoformans. As to the kind of experiment: Antifungal activity against Cryptococcus neoformans ATCC 90112. Type of assay: functional.
The test system of assay [3] is RBCs. As to the kind of experiment: Hemolytic activity as a measure of cytotoxicity against human red blood cells at 350 uM. Type of assay: functional, Erythrocyte.
Assay [4] deals with RBCs. As to the kind of experiment: Hemolytic activity as a measure of cytotoxicity against human red blood cells at 87.5 uM. It counts as functional, Erythrocyte.
The subject of assay [5] is RBCs. As to the kind of experiment: Hemolytic activity as a measure of cytotoxicity against human red blood cells at 175 uM. Type of assay: functional, Erythrocyte.
The test system of a further assay is Fusarium solani. Kind of assay: Antifungal activity against Fusarium solani 04-132-4207. It counts as functional.
A further assay deals with Scedosporium boydii. Kind of assay: Antifungal activity against Scedosporium apiospermum 1-003-056. It counts as functional.
In another assay the test system is Aspergillus fumigatus. Kind of assay: Antifungal activity against Aspergillus fumigatus ATCC 204 305. Type of assay: functional.
In a further assay the test system is Aspergillus terreus. Kind of assay: Antifungal activity against Aspergillus terreus ATCC 03-232-378. It counts as functional.
The test system of a further assay is Aspergillus flavus. As to the kind of experiment: Antifungal activity against Aspergillus flavus ATCC 204 304. Type of assay: functional.
A further assay deals with Lomentospora prolificans. Kind of assay: Antifungal activity against Scedosporium prolificans 1-003-040. It counts as functional.
The target of assay [6] is Phospholipase A2, major isoenzyme (Sus scrofa) (UniProt P00592). Kind of assay: Inhibition of porcine pancreatic PLA2 activity at 25 uM and below. The procedure, abridged: (§1)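 Porcine pancreatic PLA2 was diluted in 10 mM Tris/HCl with 10 mM CaCl2, pH 8.2. It was run in the same radiometric assay as the fungal enzyme at 37 °C, using 800 µM DPPC with [14C]DPPC, for a 1 h reaction. Compounds were tested at 250, 25, 2.5 and 0.25 µM final, and inhibition was relative to the inhibitor-free control.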

The target is the same in assay [7]. As to the kind of experiment: Inhibition of porcine pancreatic PLA2 activity at 250 uM. A digest of the protocol:
as §1

Where [8] appears, read: Candida albicans, ATCC 10231, read-out: MIC.
Setting [9] is: Cryptococcus neoformans, ATCC 90112, read-out: MIC.

The term IC50 denotes the concentration needed to halve the response being measured. One may read the MIC as the least concentration at which growth counts as inhibited. The inhibition is the change of the read-out against control, counted positive when it falls.

Structures are written as SMILES. Converted amounts (≈) assume the structure as drawn. The source made the active and inactive calls. The rule behind the calls is not given here.

Sequence of Phospholipase A2, major isoenzyme (Sus scrofa) (P00592 23-146 limits assumed): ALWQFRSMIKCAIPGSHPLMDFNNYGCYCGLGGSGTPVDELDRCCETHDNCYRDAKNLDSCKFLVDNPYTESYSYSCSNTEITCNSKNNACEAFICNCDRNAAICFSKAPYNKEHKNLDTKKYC

With `CCCC[N+]1(CCCCCCCCCCCC[N+]2(CCCC)CCCC2)CCCC1.[Cl-].[Cl-]`, the IC50 against Phospholipase B was greater than 250 µM. Further, the Activity with RBCs [1], in the assay on RBCs [2], in the assay on RBCs [3], in the assay with RBCs [4] and with RBCs [5] was 0% in each case. Moreover, the MIC with Candida albicans (setting [8]) and in the assay on Cryptococcus neoformans (setting [9]) was 88 µM each time.

As for `C[N+]1(CCCCCCCCCCCC[N+]2(C)CCCC2)CCCC1`, the IC50 on Phospholipase B was greater than 250 µM. Further, the MIC in the assay on Candida albicans (setting [8]) and with Cryptococcus neoformans (setting [9]) was 175 µM each time.

As for `C[N+]1(CCCCCCCCCCCC[N+]2(C)CCOCC2)CCOCC1`, the IC50 on Phospholipase B was greater than 250 µM. Besides, the MIC amounted to 88 µM in the assay on Candida albicans (setting [8]) and 44 µM in the assay on Cryptococcus neoformans (setting [9]).

On Phospholipase B, `CCCCCCCC[N+](CCCCCCCC)(CCCCCCCC)CCCCCCCCCCCC[N+](CCCCCCCC)(CCCCCCCC)CCCCCCCC` displayed an IC50 greater than 250 µM. Besides, the MIC with Candida albicans (setting [8]) was 100 µM; in the assay with Cryptococcus neoformans (setting [9]) it was 35 µM.

In the case of `C[C@@H]1[C@H](O)[C@@H](C)/C=C/C=C/C=C/C=C/C=C/C=C/C=C/[C@H](O[C@@H]2O[C@H](C)[C@@H](O)[C@H](N)[C@@H]2O)C[C@@H]2O[C@](O)(C[C@@H](O)C[C@@H](O)[C@H](O)CC[C@@H](O)C[C@@H](O)CC(=O)O[C@H]1C)C[C@H](O)[C@H]2C(=O)O` [AMPHOTERICIN B], the MIC is 0.27 µM (≈ 0.25 µg/mL) with Fusarium solani; 0.54 µM (≈ 0.499 µg/mL) in the assay with Scedosporium boydii; 0.54 µM (≈ 0.499 µg/mL) in the assay with Aspergillus fumigatus; 1.1 µM (≈ 1.02 µg/mL) with Aspergillus terreus; 0.54 µM (≈ 0.499 µg/mL) in the assay with Candida albicans (setting [8]); 0.54 µM (≈ 0.499 µg/mL) in the assay on Cryptococcus neoformans (setting [9]). Also, the figures for the MIC in the assay on Aspergillus flavus and in the assay with Lomentospora prolificans were 0.54 µM (≈ 0.499 µg/mL) and 4.3 µM (≈ 3.97 µg/mL), respectively.

Regarding `C[N+](C)(C)CCCCCCCCCCCC[N+](C)(C)C.[Br-].[Br-]`, the IC50 against Phospholipase B was greater than 250 µM. For the same compound, the Activity in the assay with RBCs [1], in the assay with RBCs [2], in the assay on RBCs [3], with RBCs [4] and in the assay with RBCs [5] was 0% throughout. Further, the inhibition result in [6] and in assay [7] was “inactive” throughout. Further, the MIC with Candida albicans (setting [8]) and in the assay with Cryptococcus neoformans (setting [9]) was 175 µM each time.

`CC(C)CC[N+](CCCCCCCCCCCC[N+](CCC(C)C)(CCC(C)C)CCC(C)C)(CCC(C)C)CCC(C)C.[Cl-].[Cl-]` came in with an IC50 against Phospholipase B greater than 7.5 µM. Also, the Activity in the assay with RBCs [1] was found to be 0%; in the assay with RBCs [2], 0%; in the assay on RBCs [3], 100%; in the assay on RBCs [4], 4%; in the assay on RBCs [5], 30%. Moreover, in assay [6], the inhibition entry is “inactive”. The compound also gave an inhibition in assay [7] of 90%. Also, the results for the MIC with Candida albicans (setting [8]) and in the assay on Cryptococcus neoformans (setting [9]) were 2.2 µM and 4.4 µM, respectively.

Consider `CCCC[P+](CCCC)(CCCC)CCCCCCCCCCCC[P+](CCCC)(CCCC)CCCC.[Br-].[Br-]`, for which the IC50 on Phospholipase B was greater than 25 µM. In addition, the Activity in the assay on RBCs [1] is listed as 0%; with RBCs [2] it was 0%; with RBCs [3], 15%; in the assay on RBCs [4], 0%; in the assay on RBCs [5] it was 0%. Also, the results for the MIC with Candida albicans (setting [8]) and in the assay on Cryptococcus neoformans (setting [9]) were 8.8 µM and 2.5 µM, respectively.

In turn, `CCCCC[N+](CCCCC)(CCCCC)CCCCCCCCCCCC[N+](CCCCC)(CCCCC)CCCCC.[Br-].[Br-]` gave an IC50 at Phospholipase B of 3.5 µM. In addition, the Activity in the assay with RBCs [1] was determined as 0%; in the assay with RBCs [2] it was 0%; with RBCs [3] it was 100%; with RBCs [4], 0%; with RBCs [5], 5%. The inhibition entry in assay [6] was “inactive”. The inhibition in assay [7] was found to be 90%. Moreover, the MIC in the assay with Candida albicans (setting [8]) and with Cryptococcus neoformans (setting [9]) was 5.5 µM in each case.

As for `C[N+](C)(C)CCCCCCCCCC[N+](C)(C)C.[Br-].[Br-]` [DECAMETHONIUM BROMIDE], the IC50 at Phospholipase B was greater than 250 µM. Further, the Activity in the assay on RBCs [1], with RBCs [2], with RBCs [3], with RBCs [4] and with RBCs [5] was 0% in each case. The MIC in the assay with Candida albicans (setting [8]) and in the assay with Cryptococcus neoformans (setting [9]) was no less than 350 µM in each case.

On to `CCCC[N+](CCCC)(CCCC)CCCCCCCCCCCC[N+](CCCC)(CCCC)CCCC` [listing 1 of 2 here], for which the MIC in the assay on Candida albicans (setting [8]) was 5.5 µM; with Cryptococcus neoformans (setting [9]), 2.2 µM.

In turn, `CCC[N+](CCC)(CCC)CCCCCCCCCCCC[N+](CCC)(CCC)CCC` had an IC50 on Phospholipase B of 7 µM. The MIC in the assay on Candida albicans (setting [8]) turned out to be 10 µM; in the assay on Cryptococcus neoformans (setting [9]) it was 5.5 µM.

Turning to `C(CCCCCC[N+]12CCC(CC1)CC2)CCCCC[N+]12CCC(CC1)CC2`, the IC50 on Phospholipase B was greater than 250 µM. Also, the MIC in the assay with Candida albicans (setting [8]) was no less than 350 µM; in the assay with Cryptococcus neoformans (setting [9]) it was 350 µM.

Regarding `CC[N+](CC)(CC)CCCCCCCCCCCC[N+](CC)(CC)CC`, the IC50 on Phospholipase B is greater than 250 µM. The results for the MIC in the assay on Candida albicans (setting [8]) and in the assay on Cryptococcus neoformans (setting [9]) were 22 µM and 11 µM, respectively.

Compound `CCCCCC[N+](CCCCCC)(CCCCCC)CCCCCCCCCCCC[N+](CCCCCC)(CCCCCC)CCCCCC` yielded an IC50 at Phospholipase B of 7.5 µM. Besides, the inhibition entry in [6] is “inactive”. This compound registered an inhibition in assay [7] of 90%. Further, the MIC in the assay with Candida albicans (setting [8]) stood at 8.8 µM; in the assay on Cryptococcus neoformans (setting [9]) it was 17.5 µM.

On to `CCCC[N+](CCCC)(CCCC)CCCCCCCCCCCC[N+](CCCC)(CCCC)CCCC.[Cl-].[Cl-]`, for which the concentration for half-maximal inhibition (IC50) at Phospholipase B is 10 µM. Moreover, the MIC in the assay with Fusarium solani stood at 5.5 µM; in the assay on Scedosporium boydii it was 2.8 µM; against Aspergillus fumigatus it was 11 µM; in the assay on Aspergillus terreus, 5.5 µM; in the assay on Candida albicans, 5.5 µM; in the assay on Cryptococcus neoformans it was 2.2 µM. Besides, the MIC in the assay with Aspergillus flavus came to 22 µM; in the assay on Lomentospora prolificans it was 5.5 µM. Moreover, the Activity was found to be 0% in the assay with RBCs [1]; 0% with RBCs [2]; 100% in the assay on RBCs [3]; 0% in the assay with RBCs [4]; 5% in the assay with RBCs [5].

Consider `CCCC[N+](CCCC)(CCCC)CCCCCCCCCCCC[N+](CCCC)(CCCC)CCCC` [listing 2 of 2 here], for which the inhibition result in [6] is “inactive”. The inhibition in assay [7] came to 90%.
